ChEMBL document CHEMBL1154728, “Synthesis of nitroimidazole derived oxazolidinones as antibacterial agents” (Eur J Med Chem, 2010)
In brackets after ≈: the same amount, converted by molar mass.

How the values were obtained:
Staphylococcus aureus [1] = assay: Antibacterial activity against […] Staphylococcus aureus ATCC 25923 after 24 hrs by spectrophotometry; format: functional; details: ATCC 25923, 24 h
Summary of the method: (§1)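 Strains grown on nutrient agar at 37 °C for 24 h, then suspended in normal saline with 0.05% Tween 20 at about […] cells/mL (0.5 McFarland). Broth microdilution in Mueller Hinton broth per NCCLS. DMSO stock 1 mg/mL diluted into broth, then two-fold serial dilutions. Plates incubated at 35 °C in a moist, dark chamber. MIC read spectrophotometrically at 24 h.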

Staphylococcus aureus [2] = assay: Antibacterial activity against methicillin resistant Staphylococcus aureus ATCC 70069 after 24 hrs by spectrophotometry; format: functional; details: ATCC 70069, 24 h; summary of the method: as §1
Streptococcus pyogenes = assay: Antibacterial activity against Streptococcus pyogenes after 24 hrs by spectrophotometry; format: functional
Summary of the method: (§2)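 Strains grown on nutrient agar at 37 °C for 24 h, suspended in normal saline with 0.05% Tween 20 to about […] cells/mL (0.5 McFarland). Broth microdilution per NCCLS in Mueller Hinton broth. Compounds dissolved in DMSO at 1 mg/mL (stock), serially two-fold diluted. Growth, drug and negative controls included. Incubation at 35 °C, moist and dark; MIC read spectrophotometrically at 24 h.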

Bacillus cereus = assay: Antibacterial activity against Bacillus cereus MTCC 430 after 24 hrs by spectrophotometry; format: functional; details: MTCC 430, 24 h; summary of the method: as §2
Klebsiella pneumoniae = assay: Antibacterial activity against Klebsiella pneumoniae ATCC 27736 after 24 hrs by spectrophotometry; format: functional; details: ATCC 27736, 24 h; summary of the method: as §2
Staphylococcus aureus [3] = assay: Antibacterial activity against […] Staphylococcus aureus ATCC 29213 after 24 hrs by spectrophotometry; format: functional; details: ATCC 29213, 24 h; summary of the method: as §1
Enterococcus faecalis = assay: Antibacterial activity against Enterococcus faecalis MTCC439 after 24 hrs by spectrophotometry; format: functional; details: MTCC439, 24 h; summary of the method: as §2
L929 [4] = assay: Cytotoxicity against mouse L929 cells assessed as change in morphology at 0.09 ug/ml after 24 hrs by phase contrast microscopy; format: cell-based; details: l929, 24 h
Summary of the method: (§3)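 L929 fibroblasts in DMEM under 5% CO₂, switched to serum-free DMEM at 90% confluency, then exposed to compound for 24 h. Cells were fixed in the wells and stained with Giemsa for 30 min at 37 °C. Morphology was examined by phase contrast microscopy against untreated control cells.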

L929 [5] = assay: Cytotoxicity against mouse L929 cells assessed as cell viability after 24 hrs by MTT assay; format: cell-based; details: l929, 24 h
Summary of the method: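 Mouse fibroblast L929 cells seeded at 1 × 10³ cells per well in DMEM under humidified 5% CO₂. Medium switched to serum-free DMEM at 90% confluency (5 h). Cells exposed 24 h to a two-fold series ([…], then 12.5 down to 0.09). MTT read-out: absorbance at 570 minus 630 nm taken as the viability index.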

L929 [6] = assay: Cytotoxicity against mouse L929 cells assessed as change in morphology at 50 ug/ml after 24 hrs by phase contrast microscopy; format: cell-based; details: l929, 24 h; summary of the method: as §3

Structure (SMILES) | MIC (Staphylococcus aureus [1]) [µg/mL] | MIC (Staphylococcus aureus [2]) [µg/mL] | MIC (Streptococcus pyogenes) [µg/mL] | MIC (Bacillus cereus) [µg/mL] | MIC (Klebsiella pneumoniae) [µg/mL] | MIC (Staphylococcus aureus [3]) [µg/mL] | MIC (Enterococcus faecalis) [µg/mL] | Activity (L929 [4]) | Activity (L929 [5]) | Activity (L929 [6])
CC(=O)NC[C@H]1CN(c2ccc(N3CCN(CCn4ccnc4[N+](=O)[O-])CC3)c(F)c2)C(=O)O1 | 12.5 (≈ 26.3 µM) | 6.25 (≈ 13.1 µM) | 0.78 (≈ 1.64 µM) | 0.78 (≈ 1.64 µM) | 25 (≈ 52.6 µM) | 12.5 (≈ 26.3 µM) | 25 (≈ 52.6 µM) | – | – | –
CC(=O)NC[C@H]1CN(c2ccc(N3CCN(CCCn4c([N+](=O)[O-])cnc4C)CC3)c(F)c2)C(=O)O1 | 12.5 (≈ 24.8 µM) | 6.25 (≈ 12.4 µM) | 1.56 (≈ 3.1 µM) | 6.25 (≈ 12.4 µM) | 1.56 (≈ 3.1 µM) | 12.5 (≈ 24.8 µM) | 12.5 (≈ 24.8 µM) | – | – | –
CC(=O)NC[C@H]1CN(c2ccc(N3CCN(C(=O)Cn4c([N+](=O)[O-])cnc4C)CC3)c(F)c2)C(=O)O1 | 6.25 (≈ 12.4 µM) | 6.25 (≈ 12.4 µM) | 1.56 (≈ 3.1 µM) | 1.56 (≈ 3.1 µM) | 3.12 (≈ 6.2 µM) | 6.25 (≈ 12.4 µM) | 6.25 (≈ 12.4 µM) | – | – | –
CC(=O)NC[C@H]1CN(c2ccc(N3CCN(CC(O)Cn4c([N+](=O)[O-])cnc4C)CC3)c(F)c2)C(=O)O1 (stereo partly specified) | 3.12 (≈ 6.01 µM) | 0.39 (≈ 0.751 µM) | 0.39 (≈ 0.751 µM) | 0.78 (≈ 1.5 µM) | > 50 | 1.56 (≈ 3 µM) | 1.56 (≈ 3 µM) | – | – | –
CC(=O)NC[C@H]1CN(c2ccc(N3CCN(CCn4c([N+](=O)[O-])cnc4C)CC3)c(F)c2)C(=O)O1 | 3.12 (≈ 6.37 µM) | 0.78 (≈ 1.59 µM) | 0.78 (≈ 1.59 µM) | 0.097 (≈ 0.198 µM) | 0.78 (≈ 1.59 µM) | 3.12 (≈ 6.37 µM) | 3.12 (≈ 6.37 µM) | Non-toxic | Toxic | Toxic
CC(=O)NC[C@H]1CN(c2ccc(N3CCN(CC(O)Cn4cnc([N+](=O)[O-])c4)CC3)c(F)c2)C(=O)O1 (stereo partly specified) | 6.25 (≈ 12.4 µM) | 6.25 (≈ 12.4 µM) | 3.12 (≈ 6.17 µM) | 3.12 (≈ 6.17 µM) | > 50 | 12.5 (≈ 24.7 µM) | – | – | – | –
CC(=O)NC[C@H]1CN(c2ccc(N3CCN(CCCn4ccnc4[N+](=O)[O-])CC3)c(F)c2)C(=O)O1 | 6.25 (≈ 12.8 µM) | 6.25 (≈ 12.8 µM) | 0.78 (≈ 1.59 µM) | 6.25 (≈ 12.8 µM) | 0.78 (≈ 1.59 µM) | 12.5 (≈ 25.5 µM) | 12.5 (≈ 25.5 µM) | – | – | –
CC(=O)NC[C@H]1CN(c2ccc(N3CCN(CCCn4cnc([N+](=O)[O-])c4)CC3)c(F)c2)C(=O)O1 | 0.78 (≈ 1.59 µM) | 0.78 (≈ 1.59 µM) | 0.39 (≈ 0.797 µM) | 0.78 (≈ 1.59 µM) | 0.78 (≈ 1.59 µM) | 0.78 (≈ 1.59 µM) | 0.78 (≈ 1.59 µM) | Non-toxic | Toxic | Toxic
CC(=O)NC[C@H]1CN(c2ccc(N3CCN(C(=O)Cn4cnc([N+](=O)[O-])c4)CC3)c(F)c2)C(=O)O1 | 12.5 (≈ 25.5 µM) | 3.12 (≈ 6.37 µM) | 1.56 (≈ 3.19 µM) | 6.25 (≈ 12.8 µM) | 25 (≈ 51.1 µM) | 12.5 (≈ 25.5 µM) | 25 (≈ 51.1 µM) | – | – | –
CC(=O)NC[C@H]1CN(c2ccc(N3CCOCC3)c(F)c2)C(=O)O1 [LINEZOLID] | 1.56 (≈ 4.62 µM) | 1.56 (≈ 4.62 µM) | 1.56 (≈ 4.62 µM) | 0.78 (≈ 2.31 µM) | 1.56 (≈ 4.62 µM) | 3.12 (≈ 9.25 µM) | 3.12 (≈ 9.25 µM) | – | – | –
CN[C@H](CC(C)C)C(=O)N[C@H]1C(=O)N[C@@H](CC(N)=O)C(=O)N[C@H]2C(=O)N[C@H]3C(=O)N[C@H](C(=O)N[C@H](C(=O)O)c4cc(O)cc(O)c4-c4cc3ccc4O)[C@H](O)c3ccc(c(Cl)c3)Oc3cc2cc(c3O[C@@H]2O[C@H](CO)[C@@H](O)[C@H](O)[C@H]2O[C@H]2C[C@](C)(N)[C@H](O)[C@H](C)O2)Oc2ccc(cc2Cl)[C@H]1O [VANCOMYCIN] | 0.39 (≈ 0.269 µM) | 6.25 (≈ 4.31 µM) | 0.39 (≈ 0.269 µM) | 0.19 (≈ 0.131 µM) | – | 1.56 (≈ 1.08 µM) | 0.78 (≈ 0.538 µM) | – | – | –
